Assay results as given in ChEMBL document CHEMBL1132144, “Synthesis of 9-O-substituted derivatives of 9-hydroxy-5, 6-dimethyl-6H-pyrido[4,3-b]carbazole-1-carboxylic acid (2-(dimethylamino)ethyl)amide and their 10- and 11-methyl analogues with improved antitumor activity” (J Med Chem, 1999).
pIC50: −log10 of the molar value.

Assays:
L1210 = assay: Inhibition of murine L1210 leukemia cell proliferation measured by the MTT assay; assay type: functional, cell-based; details: Mus musculus
How it was run: (§1)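 Murine L1210 leukemia and B16 melanoma cells were grown in RPMI 1640 with 10% fetal calf serum, 2 mM L-glutamine, penicillin/streptomycin and 10 mM HEPES (pH 7.4). Cells were exposed to nine serial drug dilutions in triplicate for about four doubling times (L1210 48 h, B16 96 h), then read by microculture tetrazolium (MTT) assay. IC50 is the concentration halving optical density versus untreated controls, averaged over ≥2 independent experiments.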

Mus musculus [1] = assay: Long-term survivors among 18 mice infected with P388 leukemia, scored on day 60 at 40 mg/kg dose; assay type: functional
How it was run: (§2)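 B6D2F1 mice in groups of 6–7 were inoculated ip on day 0 with 10^6 P388 cells. Dihydrochloride salts were dissolved in water and given iv on day 1 or on days 1, 5 and 9. Doses ranged from a low nontoxic dose to a toxic one. Long-term survivors were counted at day 60.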

Mus musculus [2] = assay: Long-term survivors among 12 mice infected with P388 leukemia, scored on day 60 at 10 mg/kg dose; assay type: functional; how it was run: as §2
B16 = assay: Inhibition of murine B16 melanoma cell proliferation measured by the MTT assay; assay type: functional, cell-based; details: Mus musculus; how it was run: as §1
Mus musculus [3] = assay: Percent median survival time of mice intraperitoneally injected with P388 leukemia was determined from tested at 10 mg/kg at day1,5,9 dose to that of control; assay type: functional
How it was run: (§3)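 P388 leukemia in B6D2F1 mice (groups of 6–7), 10^6 cells inoculated ip on day 0. Dihydrochloride salts were dissolved in water and given iv on day 1 or on days 1, 5, 9. Three doses were tested, then five if active. %T/C = median survival treated/control × 100, reported at the optimal dose (no toxic death, weight loss <20%), from one or two representative experiments.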

Mus musculus [4] = assay: Percent median survival time of mice intraperitoneally injected with P388 leukemia was determined from tested at 40 mg/kg at day1 dose to that of control; assay type: functional; details: route intraperitoneal; how it was run: as §3
Mus musculus [5] = assay: Percent median survival time of mice injected with B16 melanoma, at a intraperitoneal compound dose of 2.5 mg/kg
Mus musculus [6] = assay: Long-term survivors among 14 mice infected with B16 melanoma, scored on day 90 at 2.5 mg/kg dose
Mus musculus [7] = assay: Percent median survival time of mice injected with P388 leukemia, at a subcutaneous compound dose of 10 mg/kg; assay type: functional
Mus musculus [8] = assay: Long-term survivors among 12 mice infected with P388 leukemia, scored on day 60 at 20 mg/kg dose on day 1; assay type: functional; how it was run: as §2
Mus musculus [9] = assay: Long-term survivors among 12 mice infected with P388 leukemia, scored on day 60 at 10 mg/kg dose on day 1, 5, 9; assay type: functional; how it was run: as §2
Mus musculus [10] = assay: Long-term survivors among 7 mice infected with B16 melanoma, scored on day 90 at 40 mg/kg dose on day 1, 5, 9; assay type: functional
Mus musculus [11] = assay: Percent median survival time of mice injected with P388 leukemia, at a subcutaneous compound dose of 20 mg/kg; assay type: functional
Mus musculus [12] = assay: Percent median survival time of mice injected with B16 melanoma, at a intraperitoneal compound dose of 5 mg/kg
Mus musculus [13] = assay: Percent median survival time of mice intraperitoneally injected with P388 leukemia was determined from tested at 160 mg/kg at day1,5,9 dose to that of control; assay type: functional; details: route intraperitoneal; how it was run: as §3
Mus musculus [14] = assay: Percent median survival time of mice intraperitoneally injected with P388 leukemia was determined from tested at 320 mg/kg at day1 dose to that of control; assay type: functional; details: route intraperitoneal; how it was run: as §3
Mus musculus [15] = assay: Long-term survivors among 7 mice infected with B16 melanoma, scored on day 90 at 80 mg/kg dose
Mus musculus [16] = assay: Percent median survival time of mice injected with B16 melanoma, at a intraperitoneal compound dose of 80 mg/kg
Mus musculus [17] = assay: Long-term survivors among 6 mice infected with P388 leukemia, scored on day 60 at 320 mg/kg dose; assay type: functional; how it was run: as §2
Mus musculus [18] = assay: Long-term survivors among 6 mice infected with P388 leukemia, scored on day 60 at 160 mg/kg dose; assay type: functional; how it was run: as §2
Mus musculus [19] = assay: Long-term survivors among 6 mice infected with P388 leukemia, scored on day 60 at 5 mg/kg dose on day 1; assay type: functional; how it was run: as §2
Mus musculus [20] = assay: Percent median survival time of mice injected with P388 leukemia, at a subcutaneous compound dose of 5 mg/kg on day 1; assay type: functional
Mus musculus [21] = assay: Percent median survival time of mice injected with B16 melanoma, at a intraperitoneal compound dose of 20 mg/kg
Mus musculus [22] = assay: Long-term survivors among 6 mice infected with B16 melanoma, scored on day 90 at 102 mg/kg dose on day 1; assay type: functional
Mus musculus [23] = assay: Percent median survival time of mice injected with P388 leukemia, at a subcutaneous compound dose of 5 mg/kg on day 1, 5, 9; assay type: functional
Mus musculus [24] = assay: Long-term survivors among 6 mice infected with P388 leukemia, scored on day 60 at 20 mg/kg dose on day 1, 5, 9; assay type: functional; how it was run: as §2
Mus musculus [25] = assay: Percent median survival time of mice intraperitoneally injected with P388 leukemia was determined from tested at 20 mg/kg at day1,5,9 dose to that of control; assay type: functional; details: route intravenous; how it was run: as §3
Mus musculus [26] = assay: Long-term survivors among 7 mice infected with P388 leukemia, scored on day 90 at 5 mg/kg dose; assay type: functional
Mus musculus [27] = assay: Percent median survival time of mice intraperitoneally injected with P388 leukemia was determined from tested at 20 mg/kg at day1 dose to that of control; assay type: functional; details: route intraperitoneal; how it was run: as §3
Mus musculus [28] = assay: Long-term survivors among 6 mice infected with P388 leukemia, scored on day 60 at 20 mg/kg dose on day 1; assay type: functional; how it was run: as §2
Mus musculus [29] = assay: Long-term survivors among 10 mice infected with P388 leukemia, scored on day 60 at 20 mg/kg dose; assay type: functional
Mus musculus [30] = assay: Long-term survivors among 10 mice infected with P388 leukemia, scored on day 60 at 10 mg/kg dose; assay type: functional
Mus musculus [31] = assay: Long-term survivors among 7 mice infected with B16 melanoma, scored on day 90 at 20 mg/kg dose
Mus musculus [32] = assay: Long-term survivors among 6 mice infected with P388 leukemia, scored on day 60 at 20 mg/kg dose; assay type: functional; how it was run: as §2
Mus musculus [33] = assay: Percent median survival time of mice injected with B16 melanoma, at a intraperitoneal compound dose of 0.5 mg/kg
Mus musculus [34] = assay: Percent median survival time of mice injected with P388 leukemia, at a intravenous compound dose of 7.5 mg/kg
Mus musculus [35] = assay: Long-term survivors among 6 mice infected with P388 leukemia, scored on day 60 at 7.5 mg/kg dose; assay type: functional; how it was run: as §2

`Cc1c2c(C(=O)NCCN(C)C)nccc2c(C)c2c1c1cc(O)ccc1n2C` was tested, and the pIC50 (L1210) was 7.87, the LTS (Mus musculus [1]) was 15 and the LTS (Mus musculus [2]) was 9. For the same molecule, the pIC50 (B16) was 8.47, the T/C (Mus musculus [3]) was >600% and the T/C (Mus musculus [4]) was >600%. The T/C (Mus musculus [5]) was 166% and the LTS (Mus musculus [6]) was 1.

`Cc1c2ccnc(C(=O)NCCN(C)C)c2cc2c3cc(OC(=O)C4C[C@@H]4c4ccccc4)ccc3n(C)c12` (some centres undefined) was tested, and the T/C (Mus musculus [7]) was 152%, the pIC50 (L1210) was 7.51 and the LTS (Mus musculus [8]) was 0. For the same molecule, the LTS (Mus musculus [9]) was 0, the pIC50 (B16) was 7.85 and the LTS (Mus musculus [10]) was 0. For the same molecule, the T/C (Mus musculus [11]) was 146% and the T/C (Mus musculus [12]) was 129%.

`Cc1c2ccnc(C(=O)NCCN(C)C)c2cc2c3cc(OP(=O)(O)OCc4ccccc4)ccc3n(C)c12` showed a pIC50 (L1210) of 5.40, a T/C (Mus musculus [13]) of 111% and a T/C (Mus musculus [14]) of 142%. For the same molecule, the LTS (Mus musculus [15]) was 0, the T/C (Mus musculus [16]) was 144% and the LTS (Mus musculus [17]) was 0. For the same molecule, the pIC50 (B16) was 6.29 and the LTS (Mus musculus [18]) was 0.

With `Cc1c2ccnc(C(=O)NCCN(C)C)c2cc2c3cc(OC(=O)N4CCN(C(c5ccccc5)c5ccccc5)CC4)ccc3n(C)c12` the pIC50 (L1210) was 6.79, the LTS (Mus musculus [19]) was 0 and the T/C (Mus musculus [20]) was 102%. For the same molecule, the pIC50 (B16) was 6.23, the T/C (Mus musculus [21]) was 102% and the LTS (Mus musculus [22]) was 0. For the same molecule, the T/C (Mus musculus [23]) was 94%.

Molecule `Cc1c2ccnc(C(=O)NCCN(C)C)c2cc2c3cc(OCC4C[C@@H]4c4ccccc4)ccc3n(C)c12` (some centres undefined) has an LTS (Mus musculus [24]) of 0, a pIC50 (L1210) of 6.43 and a T/C (Mus musculus [25]) of 99%. The LTS (Mus musculus [26]) was 0, the pIC50 (B16) was 6.55 and the T/C (Mus musculus [27]) was 102%. It also gave an LTS (Mus musculus [28]) of 0 and a T/C (Mus musculus [12]) of 94%.

With `COc1cccc2c1C(=O)c1c(O)c3c(c(O)c1C2=O)C[C@@](O)(C(=O)CO)C[C@@H]3O[C@H]1C[C@H](N)[C@H](O)[C@H](C)O1` [DOXORUBICIN] the T/C (Mus musculus [7]) was 332%, the LTS (Mus musculus [29]) was 2 and the LTS (Mus musculus [30]) was 4. For the same molecule, the pIC50 (L1210) was 7.46, the pIC50 (B16) was 8.12 and the T/C (Mus musculus [11]) was 258%. For the same molecule, the T/C (Mus musculus [5]) was 456%.

Molecule `Cc1c2cc[n+](C)cc2c(C)c2c1[nH]c1ccc(O)cc12` [ELLIPTINIUM] has an LTS (Mus musculus [31]) of 0, a pIC50 (L1210) of 7.26 and an LTS (Mus musculus [32]) of 0. The pIC50 (B16) was 6.97, the T/C (Mus musculus [11]) was 138% and the T/C (Mus musculus [33]) was 133%. For the same molecule, the T/C (Mus musculus [34]) was 112% and the LTS (Mus musculus [35]) was 0.
